{
  "source": "ChEMBL document CHEMBL4842326",
  "about": "“Design, synthesis and biological evaluation of 3, 4-disubstituted-imidazolidine-2, 5-dione derivatives as HDAC6 selective inhibitors” (Eur J Med Chem, 2021)",
  "key": {"HL-60 [1]": {"tested_on": "HL-60", "assay": "Induction of apoptosis in human HL-60 cells assessed as activation of caspase-3 at 3 uM measured by fluorescence assay", "assay_type": "functional, cell-based"}, "HL-60 [2]": {"tested_on": "HL-60", "assay": "Induction of apoptosis in human HL-60 cells assessed as early apoptotic cells at 3 uM after 48 hrs by Annexin V-FITC/propidium iodide staining based flow cytometric analysis (reference value: […]%)", "assay_type": "functional"}, "NCI-H929": {"tested_on": "NCI-H929", "assay": "Antiproliferative activity against human NCI-H929 cells assessed as inhibition of cell proliferation after 48 hrs by MTT assay", "assay_type": "functional, cell-based", "conditions": "NCI-H929, 48 h", "procedure,_shortened": "(§1)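 Leukemia/myeloma lines grown in RPMI1640 with 10% FBS at 37 °C, 5% CO2; seeded at 3500–4000 cells/well, cultured overnight, then exposed to serial dilutions for 48 h.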"}, "Homo sapiens": {"organism": "Homo sapiens", "assay": "Selectivity ratio of IC50 for HDAC1 (unknown origin) to IC50 for HDAC6 (unknown origin)"}, "Histone deacetylase 8": {"molecular_target": "T1, Histone deacetylase 8 (Homo sapiens, UniProt Q9BY41)", "T1 sequence (Q9BY41 whole entry)": "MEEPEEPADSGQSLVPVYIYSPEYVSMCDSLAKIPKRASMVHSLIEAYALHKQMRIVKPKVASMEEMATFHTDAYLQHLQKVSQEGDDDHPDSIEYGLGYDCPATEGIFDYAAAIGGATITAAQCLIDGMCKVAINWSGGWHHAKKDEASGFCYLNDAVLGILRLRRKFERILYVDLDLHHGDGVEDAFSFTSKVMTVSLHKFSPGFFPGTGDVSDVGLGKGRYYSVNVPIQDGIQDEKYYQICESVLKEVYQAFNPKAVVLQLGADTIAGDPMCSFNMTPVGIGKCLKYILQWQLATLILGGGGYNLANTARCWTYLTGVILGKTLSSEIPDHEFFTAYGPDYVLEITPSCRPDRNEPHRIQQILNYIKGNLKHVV", "assay": "Inhibition of HDAC8 (unknown origin) using Ac-LeuGlyLys(tfa)-AMC as substrate preincubated for 10 mins followed by substrate addition and further incubated for incubated for 1 hrs by fluorescence microtiter plate reader assay"}, "HL-60 [3]": {"tested_on": "HL-60", "assay": "Induction of apoptosis in human HL-60 cells assessed as necrotic cells at 3 uM after 48 hrs by Annexin V-FITC/propidium iodide staining based flow cytometric analysis (reference value: 0.017%)", "assay_type": "functional", "procedure,_shortened": "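HL-60 cells (1 × 10^6/well) exposed 48 h to compound dilutions, collected, PBS-washed, resuspended in Annexin V-FITC binding buffer, stained with propidium iodide and Annexin V-FITC for 15 min, then analysed by flow cytometry.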"}, "HL-60 [4]": {"tested_on": "HL-60", "assay": "Antiproliferative activity against human HL-60 cells assessed as inhibition of cell proliferation after 48 hrs by MTT assay", "assay_type": "functional, cell-based", "conditions": "HL-60, 48 h", "procedure,_shortened": "as §1"}, "[5]": {"molecular_target": "T2, Protein deacetylase HDAC6 (Homo sapiens) (UniProt Q9UBN7)", "T2 sequence (whole entry)": "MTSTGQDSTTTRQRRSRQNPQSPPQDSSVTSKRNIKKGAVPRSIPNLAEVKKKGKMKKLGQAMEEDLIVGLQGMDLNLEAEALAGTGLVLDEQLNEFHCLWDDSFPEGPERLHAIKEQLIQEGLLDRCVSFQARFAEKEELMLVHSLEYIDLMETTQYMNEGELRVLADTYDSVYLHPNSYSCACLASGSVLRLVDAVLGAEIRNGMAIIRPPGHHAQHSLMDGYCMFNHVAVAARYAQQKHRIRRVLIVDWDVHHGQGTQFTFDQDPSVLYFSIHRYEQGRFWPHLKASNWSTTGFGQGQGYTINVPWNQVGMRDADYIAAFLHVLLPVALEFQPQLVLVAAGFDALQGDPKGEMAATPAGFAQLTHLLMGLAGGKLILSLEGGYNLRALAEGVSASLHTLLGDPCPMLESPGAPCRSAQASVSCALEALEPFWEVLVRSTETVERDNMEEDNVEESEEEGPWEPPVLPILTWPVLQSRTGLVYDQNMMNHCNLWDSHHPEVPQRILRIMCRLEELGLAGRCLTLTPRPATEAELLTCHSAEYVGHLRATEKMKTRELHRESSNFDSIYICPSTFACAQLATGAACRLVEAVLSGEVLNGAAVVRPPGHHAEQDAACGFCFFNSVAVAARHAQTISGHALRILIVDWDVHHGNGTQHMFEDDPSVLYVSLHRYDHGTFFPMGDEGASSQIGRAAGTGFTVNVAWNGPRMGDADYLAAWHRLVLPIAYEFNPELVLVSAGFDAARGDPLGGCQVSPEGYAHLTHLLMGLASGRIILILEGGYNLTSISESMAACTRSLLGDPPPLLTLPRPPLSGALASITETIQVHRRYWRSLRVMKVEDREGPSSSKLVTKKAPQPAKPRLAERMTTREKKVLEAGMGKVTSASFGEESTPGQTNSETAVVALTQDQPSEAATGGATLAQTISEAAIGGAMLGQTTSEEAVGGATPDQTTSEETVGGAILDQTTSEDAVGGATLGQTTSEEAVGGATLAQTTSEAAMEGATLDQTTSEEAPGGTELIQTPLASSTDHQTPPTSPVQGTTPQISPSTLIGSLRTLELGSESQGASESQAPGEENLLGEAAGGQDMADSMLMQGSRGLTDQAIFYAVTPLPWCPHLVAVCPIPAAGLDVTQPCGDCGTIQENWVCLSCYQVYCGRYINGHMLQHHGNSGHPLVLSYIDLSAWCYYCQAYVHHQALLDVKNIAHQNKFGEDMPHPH", "assay": "Inhibition of HDAC6 in human HL-60 cells assessed as increase in acetylation of alpha tubulin by Western blot analysis", "assay_type": "cell-based", "conditions": "TDE = time-dependent effect", "procedure,_shortened": "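HL-60 cells treated 12 h or 24 h, pelleted, lysed in RIPA with 1 mM PMSF on ice 30 min, cleared at 4 °C; lysates run on 12.5% SDS-PAGE, blotted to PVDF, blocked in 5% milk 1 h, probed overnight at 4 °C for acetyl-α-tubulin, acetyl-H3 and GAPDH, secondary 1 h, ECL detection.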"}, "Histone deacetylase 1": {"molecular_target": "Histone deacetylase 1 (Homo sapiens, UniProt Q13547)", "sequence (Q13547 whole entry)": "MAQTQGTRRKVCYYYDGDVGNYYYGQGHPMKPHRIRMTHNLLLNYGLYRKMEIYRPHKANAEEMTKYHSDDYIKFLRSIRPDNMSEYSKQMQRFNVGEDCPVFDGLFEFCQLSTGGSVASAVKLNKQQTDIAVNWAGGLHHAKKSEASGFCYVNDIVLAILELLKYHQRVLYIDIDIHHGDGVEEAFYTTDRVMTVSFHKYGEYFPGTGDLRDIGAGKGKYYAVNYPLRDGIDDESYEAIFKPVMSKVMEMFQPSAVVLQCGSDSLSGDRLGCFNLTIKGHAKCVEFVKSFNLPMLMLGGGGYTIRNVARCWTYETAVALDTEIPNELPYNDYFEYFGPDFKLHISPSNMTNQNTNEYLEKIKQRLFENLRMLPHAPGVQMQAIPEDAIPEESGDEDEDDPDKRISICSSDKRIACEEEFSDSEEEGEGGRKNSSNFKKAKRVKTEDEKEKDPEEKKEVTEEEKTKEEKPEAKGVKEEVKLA", "assay": "Inhibition of HDAC1 (unknown origin) using Ac-LeuGlyLys(Ac)-AMC as substrate preincubated for 10 mins followed by substrate addition and further incubated for incubated for 1 hrs by fluorescence microtiter plate reader assay"}},
  "note": "Calls of active or inactive are those of the source. The rule behind the calls is not given here.",
  "data": [
    {"smiles": "O=C(NO)c1ccc(CN2C(=O)C(Cc3ccccc3)N(Cc3cccnc3)C2=O)cc1", "note": "(racemic)", "values": [
      {"measurement": "Activity", "setting": "HL-60 [1]", "value": "Active"},
      {"measurement": "Activity", "setting": "HL-60 [2]", "value": 10.5, "unit": "%"},
      {"measurement": "IC50", "setting": "NCI-H929", "value": 7.61, "unit": "µM"},
      {"measurement": "Ratio IC50", "setting": "Homo sapiens", "value": 5540},
      {"measurement": "IC50", "setting": "Histone deacetylase 8", "value": 3.44, "unit": "µM"},
      {"measurement": "Activity", "setting": "HL-60 [3]", "value": 0.035, "unit": "%"},
      {"measurement": "IC50", "setting": "HL-60 [4]", "value": 3.23, "unit": "µM"},
      {"measurement": "inhibition", "setting": "[5]", "value": "Tde"},
      {"measurement": "IC50", "setting": "Histone deacetylase 1", "value": 11.6, "unit": "µM"}
    ]}
  ]
}
